# ChEMBL document CHEMBL1157324, “Lophocladines, bioactive alkaloids from the red alga Lophocladia sp” (J Nat Prod, 2006)
# Calls of active or inactive are those of the source. No cut-off for these calls is given here.
# Legend:
# [1] = biological target: Delta-type opioid receptor (Homo sapiens) (UniProt P41143); assay: Displacement of [3H][D-Ala2,D-Leu5]enkephalin from human cloned delta opioid receptor at 10 uM
# In short: (§1)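 Receptor screen run by the NIMH Psychoactive Drug Screening Program. Each compound at 10 μM incubated with the relevant receptor preparation; percent inhibition of radioligand binding determined.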
# NCI-H460 [2] = assay: Cytotoxicity against human NCI-H460 cells at 45 uM after 48 hrs by MTT assay; assay type: functional, cell-based
# In short: (§2)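 Cells grown in RPMI-1640 with L-glutamine, 1 mM pyruvate, penicillin/streptomycin, 0.2% bicarbonate and 10% FBS, seeded at 6000 cells/well. After 24 h, compound in DMSO diluted into serum-free medium was added (DMSO under 1% final), as a single screening concentration or a dilution series. Viability by MTT reduction after 48 h.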
# MDA-MB-435 [3] = assay: Cytotoxicity against human MDA-MB-435 cells at 450 uM after 48 hrs by SRB assay; assay type: functional, cell-based
# In short: (§3)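 MDA-MB-435 cells grown in IMEM with 10% FBS, attached 24 h in 96-well plates, then exposed 48 h to compound or EtOH vehicle. Fixed with 10% TCA at 4 °C for 1 h, stained with 0.4% SRB for 30 min, washed with 1% HOAc, solubilised in 10 mM Tris. Absorbance read at 560 nm. IC50 taken from linear portion of log dose-response curves.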
# [4] = Displacement of radiolabeled MK801 from NMDA receptor at 10 uM; in short: as §1
# N2a = assay: Cytotoxicity against mouse Neuro2a cells at 45 uM after 48 hrs by MTT assay; assay type: functional, cell-based; in short: as §2
# [5] = biological target: Delta-type opioid receptor (Homo sapiens) (UniProt P41143); assay: Agonist activity at human delta opioid receptor expressed in CHO cells assessed as inhibition of forskolin-stimulated adenylyl cyclase relative to [D-Pen2,D-Pen5]-enkephalin; assay type: functional, cell-based
# In short: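 δ-Opioid receptor-expressing CHO cells washed with serum-free F12 Ham's medium, labelled 8 h with 1.2 μCi [3H]adenine. Then 40 min at 37 °C with 50 μM Ro20-1724, peptidase inhibitors (10 μM bestatin, 30 μM captopril, 50 μM L-leucyl-L-leucine), 50 μM forskolin and varied ligand concentrations. [3H]cAMP isolated on cation-exchange resin and alumina, counted with [14C]cAMP recovery correction.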
# NCI-H460 [6] = assay: Induction of morphological changes in human NCI-H460 cells at 13.5 uM after 24 hrs; assay type: functional, cell-based
# MDA-MB-435 [7] = assay: Cell cycle arrest in human MDA-MB-435 cells assessed as accumulation at G1 phase at 20 uM after 24 hrs by flow cytometry; assay type: functional
# In short: (§4)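 MDA-MB-435 cells grown in IMEM with 10% FBS and gentamycin. Exposed 24 h to vehicle or sample, harvested and stained with Krishan's reagent. Propidium iodide intensity read by flow cytometry, with quality-control samples each run. Percentage of cells in each cycle phase fitted by manual analysis.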
# A10 [8] = assay: Induction of microtubule depolymerization in rat A10 cells at 113 uM after 24 hrs by indirect immunofluorescence technique; assay type: functional, cell-based
# In short: (§5)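 A-10 cells on glass coverslips in Basal Medium Eagle with 10% FBS, treated 18-24 h. Methanol-fixed, blocked with 10% calf serum, probed with monoclonal β-tubulin antibody then FITC sheep anti-mouse secondary for 1 h. Nuclei stained with 0.1 μg/mL DAPI. Examined by fluorescence microscopy.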
# NCI-H460 [9] = assay: Induction of morphological changes in human NCI-H460 cells at 13.5 uM after 6 days; assay type: functional
# MDA-MB-435 [10] = assay: Cell cycle arrest in human MDA-MB-435 cells assessed as accumulation at S phase at 20 uM after 24 hrs by flow cytometry; assay type: functional; in short: as §4
# A10 [11] = assay: Induction of nucleus breakdown into micronuclei in rat A10 cells; assay type: functional, cell-based; in short: as §5
# A10 [12] = assay: Induction of microtubule depolymerization in rat A10 cells at 45 uM after 24 hrs by indirect immunofluorescence technique; assay type: functional; conditions: A10, 24 h; in short: as §5
# A10 [13] = assay: Induction of actin microfilament disrupting activity in rat A10 cells at 113 uM after 24 hrs; assay type: functional, cell-based
# In short: (§6)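 A-10 rat aortic smooth muscle cells on glass coverslips in BME with 10% fetal calf serum, treated 24 h. Fixed in 3% paraformaldehyde, permeabilised with 0.2% Triton X-100, reduced with sodium borohydride. Actin stained 45 min with 100 nM TRITC-phalloidin, DNA with DAPI. Examined by fluorescence microscopy.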
# A10 [14] = assay: Induction of actin microfilament disrupting activity in rat A10 cells at 45 uM after 24 hrs; assay type: functional, cell-based; in short: as §6
# NCI-H460 [15] = assay: Cytotoxicity against human NCI-H460 cells after 48 hrs by MTT assay; assay type: functional, cell-based; conditions: NCI-H460, 48 h; in short: as §2
# MDA-MB-435 [16] = assay: Cell cycle arrest in human MDA-MB-435 cells assessed as accumulation at G2/M phase at 20 uM after 24 hrs by flow cytometry; assay type: functional; in short: as §4
# MDA-MB-435 [17] = assay: Cytotoxicity against human MDA-MB-435 cells after 48 hrs by SRB assay; assay type: functional, cell-based; conditions: MDA-MB-435, 48 h; in short: as §3
# Chain of Delta-type opioid receptor (Homo sapiens) (P41143 whole entry): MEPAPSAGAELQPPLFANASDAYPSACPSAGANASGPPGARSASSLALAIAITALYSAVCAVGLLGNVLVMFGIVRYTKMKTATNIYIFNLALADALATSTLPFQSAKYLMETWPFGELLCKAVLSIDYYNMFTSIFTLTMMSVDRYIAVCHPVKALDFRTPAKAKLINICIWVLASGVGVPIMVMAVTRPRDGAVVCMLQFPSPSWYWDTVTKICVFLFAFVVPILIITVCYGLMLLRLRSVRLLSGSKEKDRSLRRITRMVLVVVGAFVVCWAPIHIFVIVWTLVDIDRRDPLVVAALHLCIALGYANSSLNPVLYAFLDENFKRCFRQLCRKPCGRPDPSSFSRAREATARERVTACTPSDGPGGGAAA
inhibition [1] [%],inhibition [4] [%],Activity [5],SMILES,Activity (NCI-H460 [2]),Activity (MDA-MB-435 [3]),Activity (N2a),Activity (NCI-H460 [6]),Activity (MDA-MB-435 [7]) [%],Activity (A10 [8]),Activity (NCI-H460 [9]) [%],Activity (MDA-MB-435 [10]) [%],Activity (A10 [11]),inhibition at 45 µM (A10 [12]) [%],Activity (A10 [13]),Activity (A10 [14]),IC50 (NCI-H460 [15]) [µM],Activity (MDA-MB-435 [16]) [%],IC50 (MDA-MB-435 [17]) [µM]
50,50,inactive,O=c1[nH]cc(-c2ccccc2)c2ccncc12,inactive,inactive,inactive,,,,,,,,,,,,
,,,Nc1ncc(-c2ccccc2)c2ccncc12 [LOPHOCLADINE B],,,inactive,Active,19.8,Active,80,8,Active,85,inactive,inactive,64.6,72.2,3.1
